In brackets after ≈: the same amount, converted by molar mass. Activity calls are given as the source filed them. The calls are words filed in the database; no cut-off is given here.
Columns and labels:
Carnobacterium divergens [1] = assay: Activity of Carnobacterium divergens BM4489 penicillinase Cad-1 assessed as initial rate of hydrolysis by spectrophotometer
Carnobacterium divergens [2] = assay: Antimicrobial activity against Carnobacterium divergens BM4489 expressing beta-lactamase CAD1 at 3 McFarland inoculum size by E-test; type: functional
Carnobacterium divergens [3] = assay: Antimicrobial activity against Carnobacterium divergens CIP101029 at 3 McFarland inoculum size by E-test; type: functional
Carnobacterium divergens [4] = assay: Antimicrobial activity against Carnobacterium divergens BM4490 expressing beta-lactamase CAD1 at 3 McFarland inoculum size by E-test; type: functional, organism-based; settings: 3 M
Carnobacterium divergens [5] = assay: Antimicrobial activity against Carnobacterium divergens BM4489 expressing beta-lactamase CAD1 at 0.5 McFarland inoculum size by E-test; type: functional
Escherichia coli [6] = assay: Antimicrobial activity against Escherichia coli BL21 (DE3) harboring pAT514 by E-test; type: functional
Method in brief: (§1)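 MICs read by E-test strips on Mueller-Hinton agar.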

Escherichia coli [7] = assay: Antimicrobial activity against Escherichia coli BL21 (DE3) by E-test; type: functional; method in brief: as §1
Carnobacterium divergens [8] = assay: Antimicrobial activity against Carnobacterium divergens BM4490 expressing beta-lactamase CAD1 at 0.5 McFarland inoculum size by E-test; type: functional, organism-based
Carnobacterium divergens [9] = assay: Ratio of Kcat to Km of Carnobacterium divergens BM4489 penicillinase Cad-1
Carnobacterium divergens [10] = assay: Ratio of Kcat to Km of Carnobacterium divergens BM4489 penicillinase Cad-1 relative to benzyl-penicillin
Carnobacterium divergens [11] = assay: Antimicrobial activity against Carnobacterium divergens CIP101029 at 0.5 McFarland inoculum size by E-test; type: functional
Carnobacterium divergens [12] = assay: Activity of Carnobacterium divergens BM4489 penicillinase Cad-1 at 1 uM enzyme concentration assessed as initial rate of hydrolysis by spectrophotometer
[13] = Ratio of IC50 for beta-lactamase TEM-1 over IC50 for Carnobacterium divergens BM4489 penicillinase Cad-1
[14] = Inhibition of Carnobacterium divergens BM4489 penicillinase Cad-1
Method in brief: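 CAD-1 carried a C-terminal His6 tag and was expressed in E. coli BL21-CodonPlus(DE3)-RIPL from pAT514. It was purified by Ni affinity and Superdex 75 gel filtration. Enzyme was preincubated with varied inhibitor for 30 min at 25°C in 100 mM sodium phosphate pH 7.0, then 100 µM nitrocefin was added. Initial hydrolysis rates were followed spectrophotometrically. IC50 is the inhibitor concentration halving the rate.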

Row | Structure (SMILES) | Km (Carnobacterium divergens [1]) [µM] | kcat (Carnobacterium divergens [1]) [s⁻¹] | MIC (Carnobacterium divergens [2]) [µg/mL] | MIC (Carnobacterium divergens [3]) [µg/mL] | MIC (Carnobacterium divergens [4]) | MIC (Carnobacterium divergens [5]) [µg/mL] | MIC (Escherichia coli [6]) [µg/mL] | MIC (Escherichia coli [7]) [µg/mL] | MIC (Carnobacterium divergens [8]) | kcat/Km (Carnobacterium divergens [9]) [M⁻¹ s⁻¹] | kcat/Km (Carnobacterium divergens [10]) | MIC (Carnobacterium divergens [11]) [µg/mL] | Activity (Carnobacterium divergens [12]) | Ratio IC50 [13] | IC50 [14] [µM]
1 | CC1(C)S[C@@H]2[C@H](NC(=O)[C@H](C(=O)O)c3ccsc3)C(=O)N2[C@H]1C(=O)O [TICARCILLIN] | 106 | 35 | 128 (≈ 333 µM) | 24 (≈ 62.4 µM) | Active | 32 (≈ 83.2 µM) | > 256 | 0.75 (≈ 1.95 µM) | Active | 330000 | 5 | 24 (≈ 62.4 µM) |  |  | 
2 | CO/N=C(\C(=O)N[C@@H]1C(=O)N2C(C(=O)O)=C(COC(C)=O)CS[C@H]12)c1csc(N)n1 [CEFOTAXIME] |  |  | > 256 | > 256 | Active | > 256 |  | < 0.016 | Active |  |  | > 256 | inactive |  | 
3 | CC1(C)S[C@@H]2[C@H](NC(=O)Cc3ccccc3)C(=O)N2[C@H]1C(=O)O [PENICILLIN G] | 27 | 178 | 96 (≈ 287 µM) | 6 (≈ 17.9 µM) | Active | 12 (≈ 35.9 µM) | > 256 | 4 (≈ 12 µM) | Active | 6.6e+06 |  | 3 (≈ 8.97 µM) |  |  | 
4 | O=C(O)[C@H]1/C(=C/CO)O[C@@H]2CC(=O)N21 [CLAVULANIC ACID] |  |  |  |  |  |  |  |  |  |  |  |  |  | 60 | 4.7
5 | CC1(C)S[C@@H]2[C@H](NC(=O)C(C(=O)O)c3ccccc3)C(=O)N2[C@H]1C(=O)O (some centres undefined) | 245 | 6 |  |  |  |  |  |  |  | 24000 | 0.4 |  |  |  | 
6 | Cc1onc(-c2ccccc2)c1C(=O)N[C@@H]1C(=O)N2[C@@H]1SC(C)(C)[C@@H]2C(=O)O [OXACILLIN] | 21 | 62 | 24 (≈ 59.8 µM) | 24 (≈ 59.8 µM) | Active | 24 (≈ 59.8 µM) |  |  | Active | 2.95e+06 | 45 | 16 (≈ 39.9 µM) |  |  | 
7 | CO/N=C(\C(=O)N[C@@H]1C(=O)N2C(C(=O)O)=C(COC(N)=O)CS[C@H]12)c1ccco1 |  |  |  |  |  |  |  |  |  |  |  |  | inactive |  | 
8 | CO[C@@]1(NC(=O)Cc2cccs2)C(=O)N2C(C(=O)O)=C(COC(N)=O)CS[C@@H]21 |  |  |  |  |  |  |  |  |  |  |  |  | inactive |  | 
9 | O=C(Cc1cccs1)N[C@@H]1C(=O)N2C(C(=O)[O-])=C(C[n+]3ccccc3)CS[C@H]12 | 26 | 0.56 |  |  |  |  |  |  |  | 22000 | 0.3 |  |  |  | 
10 | CC(C)(O/N=C(\C(=O)N[C@@H]1C(=O)N2C(C(=O)[O-])=C(C[n+]3ccccc3)CS[C@H]12)c1csc(N)n1)C(=O)O [CEFTAZIDIME] |  |  | > 256 | > 256 | Active | > 256 | 0.047 (≈ 0.086 µM) | 0.064 (≈ 0.117 µM) | Active |  |  | > 256 | inactive |  | 
11 | C[C@]1(Cn2ccnn2)[C@H](C(=O)O)N2C(=O)C[C@H]2S1(=O)=O [TAZOBACTAM] |  |  |  |  |  |  |  |  |  |  |  |  |  |  | 0.27
12 | CC1(C)S[C@@H]2[C@H](NC(=O)[C@H](N)c3ccc(O)cc3)C(=O)N2[C@H]1C(=O)O [AMOXICILLIN] |  |  | 16 (≈ 43.8 µM) | 2 (≈ 5.47 µM) | Active | 4 (≈ 10.9 µM) | > 256 | 1.5 (≈ 4.1 µM) | Active |  |  | 0.75 (≈ 2.05 µM) |  |  | 
13 | C[C@@H](O)[C@H]1C(=O)N2C(C(=O)O)=C(SCCNC=N)C[C@H]12 [IMIPENEM ANHYDROUS] |  |  | 0.19 (≈ 0.635 µM) | 0.19 (≈ 0.635 µM) | Active | 0.19 (≈ 0.635 µM) | 0.19 (≈ 0.635 µM) | 0.25 (≈ 0.835 µM) | Active |  |  | 0.19 (≈ 0.635 µM) |  |  | 
14 | C[C@H]1[C@H](NC(=O)/C(=N\OC(C)(C)C(=O)O)c2csc(N)n2)C(=O)N1S(=O)(=O)O [AZTREONAM] |  |  | > 256 | > 256 | Active | > 256 | < 0.016 | < 0.016 | Active |  |  | > 256 | Active |  | 
15 | CC1(C)[C@H](C(=O)O)N2C(=O)C[C@H]2S1(=O)=O [SULBACTAM] |  |  |  |  |  |  |  |  |  |  |  |  |  |  | 43.5
16 | CCN1CCN(C(=O)N[C@@H](C(=O)N[C@@H]2C(=O)N3[C@@H]2SC(C)(C)[C@@H]3C(=O)O)c2ccccc2)C(=O)C1=O [PIPERACILLIN] | 70 | 64 | 128 (≈ 247 µM) | 32 (≈ 61.8 µM) | Active | 64 (≈ 124 µM) | > 256 | 0.38 (≈ 0.734 µM) | Active | 914000 | 14 | 12 (≈ 23.2 µM) |  |  | 
17 | CC1(C)S[C@@H]2[C@H](NC(=O)[C@H](N)c3ccccc3)C(=O)N2[C@H]1C(=O)O [AMPICILLIN] | 48 | 153 | 24 (≈ 68.7 µM) | 2 (≈ 5.72 µM) | Active | 3 (≈ 8.59 µM) | > 256 | 0.75 (≈ 2.15 µM) | Active | 3.19e+06 | 48 | 1.5 (≈ 4.29 µM) |  |  | 
18 | CO/N=C(\C(=O)N[C@@H]1C(=O)N2C(C(=O)[O-])=C(C[N+]3(C)CCCC3)CS[C@H]12)c1csc(N)n1 |  |  |  |  |  |  |  |  |  |  |  |  | inactive |  | 

Reference: ChEMBL document CHEMBL1151476, “Genetic and biochemical characterization of CAD-1, a chromosomally encoded new class A penicillinase from Carnobacterium divergens” (Antimicrob Agents Chemother, 2008)
